In ChEMBL document CHEMBL1154352, “Toll-like receptor 7 selective synthetic oligoribonucleotide agonists: synthesis and structure-activity relationship studies” (J Med Chem, 2009):
The source made the active and inactive calls. The rule behind the calls is not given here.

Columns and labels:
PBMC [1] = test: Immunomodulatory activity in human PBMC assessed as induction of MCP1 after 24 hrs; format: functional, cell-based
Outline: (§1)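 Human PBMCs plated at 5 × 10^6 cells/mL; compounds dissolved in PBS added at various concentrations, 37 °C for 24 h. Supernatant cytokines/chemokines quantified with human Luminex multiplex kit.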

Mus musculus = test: Immunomodulatory activity in C57BL/6 mouse assessed as induction of IL12 release at 25 mg/kg, sc after 2 hrs by ELISA; format: functional, organism-based; set-up: dose 25 mg/kg
Outline: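 Female C57BL/6 wild-type mice, 5–8 weeks old, n=3; compounds given subcutaneously at 10 or 25 mg/kg. Retro-orbital blood at 2 h; serum cytokines by mouse Luminex multiplex or IL-12 ELISA.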

PBMC [2] = test: Immunomodulatory activity in human PBMC assessed as induction of TNFalpha after 24 hrs; format: functional, cell-based; outline: as §1
Homo sapiens [3] = species: Homo sapiens; test: Immunostimulatory activity in human mDC assessed as induction of TNFalpha at 100 ug/ml after 24 hrs; format: functional
Outline: (§2)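 Human mDCs isolated from PBMCs by CD19+ B-cell depletion then BDCA1 positive selection; plated at 1 × 10^6 cells/mL, compounds in PBS, 37 °C for 24 h; supernatant cytokines by human Luminex multiplex. Representative of four independent experiments.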

PBMC [4] = test: Immunomodulatory activity in human PBMC assessed as induction of IFN-alpha at 100 ug/ml after 24 hrs
PBMC [5] = test: Immunomodulatory activity in human PBMC assessed as induction of IL10 after 24 hrs; format: functional, cell-based; outline: as §1
PBMC [6] = test: Immunomodulatory activity in human PBMC assessed as induction of MIP1alpha after 24 hrs; format: functional, cell-based; outline: as §1
PBMC [7] = test: Immunomodulatory activity in human PBMC assessed as induction of IFNalpha at 50 ug/ml after 24 hrs; format: functional, cell-based; outline: as §1
PBMC [8] = test: Immunomodulatory activity in human PBMC assessed as induction of IL6 after 24 hrs; format: functional, cell-based; outline: as §1
PBMC [9] = test: Immunomodulatory activity in human PBMC assessed as induction of IL1-beta at 50 ug/ml after 24 hrs; format: functional, cell-based; outline: as §1
PBMC [10] = test: Immunomodulatory activity in human PBMC assessed as induction of TNFalpha at 50 ug/ml after 24 hrs; format: functional, cell-based; outline: as §1
Homo sapiens [11] = species: Homo sapiens; test: Immunostimulatory activity in human mDC assessed as induction of IL6 at 100 ug/ml after 24 hrs; format: functional; outline: as §2
Homo sapiens [12] = species: Homo sapiens; test: Immunostimulatory activity in human pDC assessed as induction of IP10 at 100 ug/ml after 24 hrs; format: functional
Outline: (§3)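 Human pDCs plated at 1 × 10^6 cells/mL; compounds in PBS added, 37 °C for 24 h; supernatant cytokines/chemokines by human Luminex multiplex kit.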

Homo sapiens [13] = species: Homo sapiens; test: Immunostimulatory activity in human pDC assessed as induction of IL6 at 100 ug/ml after 24 hrs; format: functional; outline: as §3
Homo sapiens [14] = species: Homo sapiens; test: Immunostimulatory activity in human mDC assessed as induction of IFNalpha at 100 ug/ml after 24 hrs; format: functional; outline: as §2
PBMC [15] = test: Immunomodulatory activity in human PBMC assessed as induction of IFNalpha after 24 hrs; format: functional, cell-based; outline: as §1
Homo sapiens [16] = species: Homo sapiens; test: Immunostimulatory activity in human mDC assessed as induction of IL12 at 100 ug/ml after 24 hrs; format: functional; outline: as §2
Homo sapiens [17] = species: Homo sapiens; test: Immunostimulatory activity in human mDC assessed as induction of IP10 at 100 ug/ml after 24 hrs; format: functional; outline: as §2
PBMC [18] = test: Immunomodulatory activity in human PBMC assessed as induction of IL12 at 50 ug/ml after 24 hrs; format: functional, cell-based; outline: as §1
[19] = molecular target: Toll-like receptor 3 (Homo sapiens) (UniProt O15455); test: Activation of human TLR3 expressed in HEK293 assessed as induction of NF-kappaB activity reporter gene assay; format: cell-based
Sequence of Toll-like receptor 3 (Homo sapiens) (O15455 whole entry): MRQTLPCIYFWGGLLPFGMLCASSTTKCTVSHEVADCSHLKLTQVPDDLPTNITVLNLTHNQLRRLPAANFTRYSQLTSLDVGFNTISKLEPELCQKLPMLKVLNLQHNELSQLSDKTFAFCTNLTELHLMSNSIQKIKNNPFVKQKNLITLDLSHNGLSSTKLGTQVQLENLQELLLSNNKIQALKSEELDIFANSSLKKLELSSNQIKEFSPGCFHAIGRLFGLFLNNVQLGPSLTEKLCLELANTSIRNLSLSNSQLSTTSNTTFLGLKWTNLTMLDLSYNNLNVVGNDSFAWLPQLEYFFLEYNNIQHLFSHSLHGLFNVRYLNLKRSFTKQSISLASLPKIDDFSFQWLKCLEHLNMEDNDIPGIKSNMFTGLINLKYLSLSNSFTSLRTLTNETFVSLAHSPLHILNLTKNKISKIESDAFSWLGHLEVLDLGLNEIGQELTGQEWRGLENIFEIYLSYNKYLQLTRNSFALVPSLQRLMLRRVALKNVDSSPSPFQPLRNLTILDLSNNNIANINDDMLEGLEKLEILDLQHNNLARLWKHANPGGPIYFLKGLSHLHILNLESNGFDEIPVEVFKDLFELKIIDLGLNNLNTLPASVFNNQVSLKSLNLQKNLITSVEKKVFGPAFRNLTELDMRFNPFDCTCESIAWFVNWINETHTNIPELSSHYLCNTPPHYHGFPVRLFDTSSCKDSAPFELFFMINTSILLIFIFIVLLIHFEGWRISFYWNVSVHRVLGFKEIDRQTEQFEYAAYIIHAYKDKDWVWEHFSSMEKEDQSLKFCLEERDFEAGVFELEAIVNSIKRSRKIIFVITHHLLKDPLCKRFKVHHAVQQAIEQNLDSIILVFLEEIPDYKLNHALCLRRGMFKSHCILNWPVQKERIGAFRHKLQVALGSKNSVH

PBMC [20] = test: Immunomodulatory activity in human PBMC assessed as induction of MCP1 at 50 ug/ml after 24 hrs; format: functional, cell-based; outline: as §1
PBMC [21] = test: Immunomodulatory activity in human PBMC assessed as induction of MIP1beta after 24 hrs; format: functional, cell-based; outline: as §1
PBMC [22] = test: Immunomodulatory activity in human PBMC assessed as induction of MIP1beta at 50 ug/ml after 24 hrs; format: functional, cell-based; outline: as §1
PBMC [23] = test: Immunomodulatory activity in human PBMC assessed as induction of IL6 at 50 ug/ml after 24 hrs; format: functional, cell-based; outline: as §1
PBMC [24] = test: Immunomodulatory activity in human PBMC assessed as induction of IL12 at 100 ug/ml after 24 hrs; format: functional, cell-based; outline: as §1
PBMC [25] = test: Immunomodulatory activity in human PBMC assessed as induction of MIP1alpha at 50 ug/ml after 24 hrs; format: functional, cell-based; outline: as §1
Homo sapiens [26] = species: Homo sapiens; test: Immunostimulatory activity in human pDC assessed as induction of IFNalpha at 100 ug/ml after 24 hrs; format: functional; outline: as §3
[27] = molecular target: T1, Toll-like receptor 9 (Mus musculus) (UniProt Q9EQU3); test: Activation of mouse TLR9 expressed in HEK293 assessed as induction of NF-kappaB activity reporter gene assay; format: cell-based
T1 sequence (whole entry): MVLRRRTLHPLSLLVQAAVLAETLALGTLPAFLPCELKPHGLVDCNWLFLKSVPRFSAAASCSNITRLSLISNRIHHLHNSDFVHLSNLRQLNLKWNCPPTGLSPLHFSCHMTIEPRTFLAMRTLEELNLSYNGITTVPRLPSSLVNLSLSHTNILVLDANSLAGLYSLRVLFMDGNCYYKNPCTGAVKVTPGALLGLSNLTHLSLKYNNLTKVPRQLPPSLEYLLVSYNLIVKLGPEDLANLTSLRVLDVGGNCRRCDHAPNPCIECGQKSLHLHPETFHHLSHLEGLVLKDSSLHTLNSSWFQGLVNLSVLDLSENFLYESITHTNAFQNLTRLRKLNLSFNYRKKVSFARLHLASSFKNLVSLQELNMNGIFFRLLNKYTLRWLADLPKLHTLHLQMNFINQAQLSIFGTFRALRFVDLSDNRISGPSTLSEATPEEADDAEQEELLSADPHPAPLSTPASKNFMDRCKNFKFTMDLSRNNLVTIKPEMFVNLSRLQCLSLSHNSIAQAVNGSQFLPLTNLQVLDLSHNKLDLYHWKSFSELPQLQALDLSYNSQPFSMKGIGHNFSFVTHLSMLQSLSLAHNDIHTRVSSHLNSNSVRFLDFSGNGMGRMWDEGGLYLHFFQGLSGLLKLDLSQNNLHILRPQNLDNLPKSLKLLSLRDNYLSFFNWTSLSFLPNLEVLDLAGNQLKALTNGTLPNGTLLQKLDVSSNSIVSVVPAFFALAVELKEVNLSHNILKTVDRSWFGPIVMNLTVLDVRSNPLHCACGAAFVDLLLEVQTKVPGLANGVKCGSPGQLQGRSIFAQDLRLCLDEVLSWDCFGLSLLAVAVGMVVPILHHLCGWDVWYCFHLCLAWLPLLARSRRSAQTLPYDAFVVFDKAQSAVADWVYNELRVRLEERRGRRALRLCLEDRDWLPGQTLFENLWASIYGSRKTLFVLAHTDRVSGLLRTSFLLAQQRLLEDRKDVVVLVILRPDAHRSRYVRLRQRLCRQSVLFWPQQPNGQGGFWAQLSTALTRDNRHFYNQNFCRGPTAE

PBMC [28] = test: Immunomodulatory activity in human PBMC assessed as induction of IP10 at 50 ug/ml after 24 hrs; format: functional, cell-based; outline: as §1

In the case of `Nc1ccn([C@@H]2O[C@H](COP(=O)(S)O[C@H]3[C@@H](O)[C@H](n4cnc5c(N)ncnc54)O[C@@H]3CO)[C@@H](OP(=O)(S)OC[C@H]3O[C@@H](n4ccc(=O)[nH]c4=O)[C@H](O)[C@@H]3OP(=O)(S)OC[C@H]3O[C@@H](n4ccc5c(=O)[nH]c(N)nc54)[C@H](O)[C@@H]3OP(=O)(S)OC[C@H]3O[C@@H](n4ccc(N)nc4=O)[C@H](O)[C@@H]3OP(=O)(S)OC[C@H]3O[C@@H](n4ccc5c(=O)[nH]c(N)nc54)[C@H](O)[C@@H]3OP(=O)(S)OC[C@H]3O[C@@H](n4cnc5c(N)ncnc54)[C@H](O)[C@@H]3OP(=O)(S)OC[C@H]3O[C@@H](n4ccc5c(=O)[nH]c(N)nc54)[C@H](O)[C@@H]3OP(=O)(S)OC[C@H]3O[C@@H](n4ccc(N)nc4=O)[C@H](O)[C@@H]3OP(=O)(S)OC[C@H]3O[C@@H](n4ccc(=O)[nH]c4=O)[C@H](O)[C@@H]3OP(=O)(S)OC[C@H]3O[C@@H](n4ccc(=O)[nH]c4=O)[C@H](O)[C@@H]3OP(=O)(S)OCC(O)COP(=O)(S)O[C@H]3[C@@H](O)[C@H](n4ccc(=O)[nH]c4=O)O[C@@H]3COP(=O)(S)O[C@H]3[C@@H](O)[C@H](n4ccc(=O)[nH]c4=O)O[C@@H]3COP(=O)(S)O[C@H]3[C@@H](O)[C@H](n4ccc(N)nc4=O)O[C@@H]3COP(=O)(S)O[C@H]3[C@@H](O)[C@H](n4ccc5c(=O)[nH]c(N)nc54)O[C@@H]3COP(=O)(S)O[C@H]3[C@@H](O)[C@H](n4cnc5c(N)ncnc54)O[C@@H]3COP(=O)(S)O[C@H]3[C@@H](O)[C@H](n4ccc5c(=O)[nH]c(N)nc54)O[C@@H]3COP(=O)(S)O[C@H]3[C@@H](O)[C@H](n4ccc(N)nc4=O)O[C@@H]3COP(=O)(S)O[C@H]3[C@@H](O)[C@H](n4ccc5c(=O)[nH]c(N)nc54)O[C@@H]3COP(=O)(S)O[C@H]3[C@@H](O)[C@H](n4ccc(=O)[nH]c4=O)O[C@@H]3COP(=O)(S)O[C@H]3[C@@H](O)[C@H](n4ccc(N)nc4=O)O[C@@H]3COP(=O)(S)O[C@H]3[C@@H](O)[C@H](n4cnc5c(N)ncnc54)O[C@@H]3CO)[C@H]2O)c(=O)n1` (some centres undefined), the Activity (PBMC [1]) is reported as “Dose-dependent effect”, the Activity (Mus musculus) is reported as “Active” and the Activity (PBMC [2]) is reported as “Dose-dependent effect”. The Activity (Homo sapiens [3]) was “Active”, the IFN-alpha (PBMC [4]) was 131 pg/mL and the Activity (PBMC [5]) was “Dose-dependent effect”. For the same compound, the Activity (PBMC [6]) was “Dose-dependent effect”, the Activity (PBMC [7]) was 266 pg/mL and the Activity (PBMC [8]) was “Dose-dependent effect”. The Activity (PBMC [9]) was 196 pg/mL, the Activity (PBMC [10]) was 256 pg/mL and the Activity (Homo sapiens [11]) was “Active”. The Activity (Homo sapiens [12]) was “Active”, the Activity (Homo sapiens [13]) was “Active” and the Activity (Homo sapiens [14]) was “Active”. The Activity (PBMC [15]) was “Dose-dependent effect”, the Activity (Homo sapiens [16]) was “Active” and the Activity (Homo sapiens [17]) was “Active”. For the same compound, the Activity (PBMC [18]) was 337 pg/mL, the Activity [19] was “inactive” and the Activity (PBMC [20]) was 51400 pg/mL. The Activity (PBMC [21]) was “Dose-dependent effect”, the Activity (PBMC [22]) was 8980 pg/mL and the Activity (PBMC [23]) was 2580 pg/mL. The Activity (PBMC [24]) was 487 pg/mL, the Activity (PBMC [25]) was 4890 pg/mL and the Activity (Homo sapiens [26]) was “Active”. The Activity [27] was “inactive” and the Activity (PBMC [28]) was 395 pg/mL.
